Assay results: ChEMBL document CHEMBL4699485, “Discovery and Development of SPR519 as a Potent, Selective, and Orally Bioavailable Inhibitor of PI3Kα and mTOR Kinases for the Treatment of Solid Tumors” (J Med Chem, 2020)
pIC50: −log10 of the molar value.

What was measured:
[1] = test system: A2780; assay: Antiproliferative activity against human A2780 cells after 48 hrs by MTT assay; format: functional, cell-based; conditions: A2780, 48 h
Outline: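 A2780 cells grown in DMEM with 10% FBS, L-glutamine and antibiotics, seeded at 10000 cells/well and allowed to adhere overnight. Treated 48 h across 20 µM–0.001 µM. MTT (5 mg/mL in PBS) added for 4 h, formazan dissolved in DMSO, absorbance read at 550 nm. % inhibition fit to a four-parameter log inhibitor vs response curve.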

[2] = target: T1, Serine/threonine-protein kinase mTOR (Homo sapiens, UniProt P42345); assay: Inhibition of recombinant human GST-tagged mTOR catalytic domain (1360 to 2549 residues) expressed in baculovirus expression system using GFP-4E-BP1 as substrate preincubated for 15 mins followed by substrate addition and measured after 60 mins by TR-FRET assay
Outline: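 Recombinant mTOR (FRAP1) was preincubated 15 min with serially diluted compound (10 µM–0.0005 µM, DMSO) in kinase buffer, 10 µL reaction. GFP-4E-BP1 (400 nM final) and ATP (8 µM final) were added and the reaction ran 1 h at RT. Quench buffer with Tb-anti-p4E-BP1 (pThr46) was added for 1 h at RT. TR-FRET 520/486 nm ratio was fitted by four-parameter sigmoidal regression.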

[3] = Metabolic stability in dog liver microsomes assessed as parent compound remaining at 10 uM remaining after 120 mins in presence of NADPH by HPLC analysis; format: ADME, Canis lupus familiaris, Microsome; conditions: read-out: Stabilty
Outline: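 Compound at 10 µM was incubated with 0.5 mg/mL liver microsomes and 1 mM NADPH (final). Samples were taken at 0, 15, 30, 60 and 120 min and stopped with acetonitrile, then centrifuged and the supernatant analysed by HPLC. Percent parent remaining was set relative to the 0 min peak area (100%).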

[4] = target: Voltage-gated inwardly rectifying potassium channel KCNH2 (Homo sapiens, UniProt Q12809); assay: Inhibition of human ERG by patch-clamp assay
[5] = target: RAC-beta serine/threonine-protein kinase (Homo sapiens) (UniProt P31751); assay: Inhibition of human AKT2 at 1 uM using fluorescently labeled peptide substrate measured after 3 hrs by microfluidic mobility shift assay relative to control
Outline: (§1)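 Single-concentration screen at 1 µM in duplicate, 1% final DMSO. Kinase (typically 1 nM), fluorescently labeled peptide substrate (typically 1 µM), ATP at Km and Mg²⁺ incubated about 3 h at 25 °C, then EDTA-quenched. Substrate and phosphorylated product separated by microfluidic electrophoresis and quantified by fluorescence.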

[6] = target: RAC-gamma serine/threonine-protein kinase (Homo sapiens) (UniProt Q9Y243); assay: Inhibition of human AKT3 at 1 uM using fluorescently labeled peptide substrate measured after 3 hrs by microfluidic mobility shift assay relative to control; outline: as §1
[7] = target: Receptor-type tyrosine-protein kinase FLT3 (Homo sapiens) (UniProt P36888); assay: Inhibition of human FLT3 at 1 uM using fluorescently labeled peptide substrate measured after 3 hrs by microfluidic mobility shift assay relative to control; outline: as §1
[8] = target: Dual specificity mitogen-activated protein kinase kinase 1 (Homo sapiens) (UniProt Q02750); assay: Inhibition of human MEK1 at 1 uM using fluorescently labeled peptide substrate measured after 3 hrs by microfluidic mobility shift assay relative to control; outline: as §1
[9] = target: Phosphatidylinositol 4-kinase beta (Homo sapiens) (UniProt Q9UBF8); assay: Inhibition of human PI4kbeta at 1 uM using fluorescently labeled peptide substrate measured after 3 hrs by microfluidic mobility shift assay relative to control; outline: as §1
[10] = target: Sphingosine kinase 1 (Homo sapiens) (UniProt Q9NYA1); assay: Inhibition of human SPHK1 at 1 uM using fluorescently labeled peptide substrate measured after 3 hrs by microfluidic mobility shift assay relative to control; outline: as §1
[11] = target: Angiopoietin-1 receptor (Homo sapiens) (UniProt Q02763); assay: Inhibition of human TIE2 at 1 uM using fluorescently labeled peptide substrate measured after 3 hrs by microfluidic mobility shift assay relative to control; outline: as §1
[12] = target: T1, Serine/threonine-protein kinase mTOR; assay: Inhibition of human mTOR at 1 uM using fluorescently labeled peptide substrate measured after 3 hrs by microfluidic mobility shift assay relative to control
Outline: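 Single-concentration screen at 1 µM in duplicate wells, in a 23-kinase panel using microfluidic mobility shift. Compound was diluted from a 100x DMSO stock, with 1% DMSO final. Kinase (typically 1 nM), fluorescent peptide substrate (typically 1 µM), ATP at 1x Km and Mg2+ were incubated typically 3 h at 25 °C, then quenched with EDTA. Substrate and phospho-product were separated electrophoretically and quantified by fluorescence.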

[13] = Tmax in Swiss mouse at 1 mg/kg, po via gavage by LC-MS/MS analysis; format: ADME, organism-based; conditions: in vivo
Outline: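 Female Swiss mice (n=3/group) were fasted overnight, then gavaged with compound in 0.5% CMC/0.5% Tween 80 at 10 mL/kg. Serial blood samples at 0.16, 0.5, 1, 2, 4, 6 and 8 h were taken into heparinized tubes and spun to plasma. Plasma was extracted with acetonitrile containing verapamil (400 ng/mL) and quantified by LC-MS/MS against plasma calibration curves. Tmax was derived from the concentration–time profile.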

[14] = AUC in Swiss mouse at 10 mg/kg, po via gavage by LC-MS/MS analysis; format: ADME, organism-based; set-up: dose 10 mg/kg; conditions: in vivo
Outline: (§2)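 Female Swiss mice (n=3/group), fasted overnight, given single oral gavage dose in 0.5% CMC/0.5% Tween 80 (10 mL/kg) at 1, 3 or 10 mg/kg. Serial blood sampling at 0.16–8 h into heparinized tubes. Plasma extracted with acetonitrile containing verapamil internal standard and quantified by LC-MS/MS. Cmax, Tmax, AUC and t1/2 derived from the concentration–time profile.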

[15] = Cmax in Swiss mouse at 10 mg/kg, po via gavage by LC-MS/MS analysis; format: ADME, organism-based; set-up: route oral, dose 10 mg/kg; conditions: in vivo; outline: as §2
[16] = Toxicity in Swiss mouse assessed as effect on eyes at 10 mg/kg, po administered twice daily via gavage for 5 days and measuring daily during compound dosing; format: organism-based; conditions: in vivo, 120 h, time 5 day
Outline: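 Female Swiss mice (3 treated, 2 vehicle controls) received oral gavage twice daily for 5 days, with compound formulated in 0.5% CMC and Tween 80. Body weight, body temperature, body coat, feed intake, eyes, feces and general activity were observed daily.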

[17] = Toxicity in Swiss mouse assessed as morphological changes in uterus at 30 mg/kg, po administered twice daily via gavage for 5 days and measured post last dose; format: organism-based; conditions: in vivo, 120 h, time 5 day
Outline: (§3)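 Female Swiss mice (3 treated, 2 controls) were gavaged twice daily for 5 days, with compound in 0.5% CMC and Tween 80. After the last dosing the animals were sacrificed. Liver, kidney, lung, uterus and brain were excised and inspected visually for morphology and color change.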

[18] = Toxicity in Swiss mouse assessed as discoloration of kidney at 30 mg/kg, po administered twice daily via gavage for 5 days and measured post last dose; format: organism-based; conditions: in vivo, 120 h, time 5 day; outline: as §3
[19] = Toxicity in Swiss mouse assessed as discoloration of liver at 30 mg/kg, po administered twice daily via gavage for 5 days and measured post last dose; format: organism-based; conditions: in vivo, 120 h, time 5 day; outline: as §3
[20] = Drug level in Swiss mouse uterus at 30 mg/kg, po administered twice daily via gavage for 5 days and measured post last dose by LC-MS/MS analysis; format: ADME, organism-based; conditions: time 5 day, read-out: Drug uptake
Outline: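 Female Swiss mice (n=3) given 30 mg/kg in 0.5% CMC/Tween 80 by oral gavage twice daily for 5 days, with two vehicle controls. After sacrifice, liver, kidney, lung, uterus and brain were collected, homogenized in water and solvent-extracted. Drug concentration (ng/g) measured by LC-MS/MS.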

Chain of Sphingosine kinase 1 (Homo sapiens) (Q9NYA1 whole entry): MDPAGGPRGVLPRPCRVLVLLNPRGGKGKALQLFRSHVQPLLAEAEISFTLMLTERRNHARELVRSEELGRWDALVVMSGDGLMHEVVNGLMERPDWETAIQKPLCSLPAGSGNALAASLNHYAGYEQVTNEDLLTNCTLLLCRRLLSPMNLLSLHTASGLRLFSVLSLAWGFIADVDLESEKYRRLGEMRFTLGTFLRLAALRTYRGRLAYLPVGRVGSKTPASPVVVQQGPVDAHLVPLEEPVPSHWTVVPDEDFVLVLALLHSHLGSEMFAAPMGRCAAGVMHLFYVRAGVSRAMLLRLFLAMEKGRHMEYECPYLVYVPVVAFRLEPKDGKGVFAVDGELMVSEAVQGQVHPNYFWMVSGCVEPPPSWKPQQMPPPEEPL
Chain of Receptor-type tyrosine-protein kinase FLT3 (Homo sapiens) (P36888 whole entry): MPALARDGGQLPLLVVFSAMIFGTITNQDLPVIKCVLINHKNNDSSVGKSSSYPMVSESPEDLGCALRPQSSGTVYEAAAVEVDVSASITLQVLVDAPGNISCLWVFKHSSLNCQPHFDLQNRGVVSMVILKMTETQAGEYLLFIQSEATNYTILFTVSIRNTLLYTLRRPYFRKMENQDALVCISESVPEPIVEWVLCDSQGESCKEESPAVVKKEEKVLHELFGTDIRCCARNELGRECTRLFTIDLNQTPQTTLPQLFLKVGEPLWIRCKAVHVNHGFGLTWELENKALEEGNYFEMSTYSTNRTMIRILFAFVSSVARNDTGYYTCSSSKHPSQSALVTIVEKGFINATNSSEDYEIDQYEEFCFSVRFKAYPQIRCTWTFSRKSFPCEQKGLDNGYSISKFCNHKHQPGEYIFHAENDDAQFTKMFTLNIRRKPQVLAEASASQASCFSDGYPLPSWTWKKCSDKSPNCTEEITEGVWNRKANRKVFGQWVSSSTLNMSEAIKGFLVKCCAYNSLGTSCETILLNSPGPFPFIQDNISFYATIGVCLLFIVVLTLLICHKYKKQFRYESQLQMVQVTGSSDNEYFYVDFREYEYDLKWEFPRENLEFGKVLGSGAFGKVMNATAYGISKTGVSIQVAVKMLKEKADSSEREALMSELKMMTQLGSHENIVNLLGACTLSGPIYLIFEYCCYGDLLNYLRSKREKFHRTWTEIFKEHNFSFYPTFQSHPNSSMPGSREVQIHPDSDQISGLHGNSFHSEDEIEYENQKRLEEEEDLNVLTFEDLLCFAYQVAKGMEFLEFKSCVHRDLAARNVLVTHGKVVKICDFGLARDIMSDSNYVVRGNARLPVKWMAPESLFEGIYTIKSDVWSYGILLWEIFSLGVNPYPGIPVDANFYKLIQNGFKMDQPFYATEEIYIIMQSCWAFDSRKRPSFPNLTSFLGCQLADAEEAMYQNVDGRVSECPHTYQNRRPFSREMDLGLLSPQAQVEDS
Chain of RAC-beta serine/threonine-protein kinase (Homo sapiens) (P31751 whole entry): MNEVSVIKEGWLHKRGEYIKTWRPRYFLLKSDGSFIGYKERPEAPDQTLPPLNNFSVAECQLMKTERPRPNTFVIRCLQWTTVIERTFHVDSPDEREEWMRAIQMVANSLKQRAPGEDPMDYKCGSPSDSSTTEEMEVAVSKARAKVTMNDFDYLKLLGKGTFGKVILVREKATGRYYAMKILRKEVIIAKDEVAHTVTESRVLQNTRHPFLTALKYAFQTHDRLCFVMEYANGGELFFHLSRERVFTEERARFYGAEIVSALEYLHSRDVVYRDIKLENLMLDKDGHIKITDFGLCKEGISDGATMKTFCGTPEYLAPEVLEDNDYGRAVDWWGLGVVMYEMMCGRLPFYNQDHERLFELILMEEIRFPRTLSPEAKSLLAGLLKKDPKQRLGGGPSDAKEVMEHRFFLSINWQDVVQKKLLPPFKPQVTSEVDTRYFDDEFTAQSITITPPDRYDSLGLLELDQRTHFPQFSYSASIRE
Chain of RAC-gamma serine/threonine-protein kinase (Homo sapiens) (Q9Y243 whole entry): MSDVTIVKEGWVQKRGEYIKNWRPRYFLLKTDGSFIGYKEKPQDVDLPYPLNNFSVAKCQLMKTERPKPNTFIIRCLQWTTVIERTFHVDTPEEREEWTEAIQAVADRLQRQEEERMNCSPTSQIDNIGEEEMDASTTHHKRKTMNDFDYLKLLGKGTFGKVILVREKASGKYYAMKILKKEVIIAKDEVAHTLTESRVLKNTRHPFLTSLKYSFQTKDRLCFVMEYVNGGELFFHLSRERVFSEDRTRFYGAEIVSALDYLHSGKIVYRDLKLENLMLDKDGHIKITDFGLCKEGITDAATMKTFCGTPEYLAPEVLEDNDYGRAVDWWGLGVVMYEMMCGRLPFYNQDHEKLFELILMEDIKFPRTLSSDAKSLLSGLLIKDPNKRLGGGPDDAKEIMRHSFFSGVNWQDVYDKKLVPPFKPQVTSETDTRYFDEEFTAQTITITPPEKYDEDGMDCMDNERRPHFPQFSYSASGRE
Chain of Phosphatidylinositol 4-kinase beta (Homo sapiens) (Q9UBF8 2-816 limits assumed): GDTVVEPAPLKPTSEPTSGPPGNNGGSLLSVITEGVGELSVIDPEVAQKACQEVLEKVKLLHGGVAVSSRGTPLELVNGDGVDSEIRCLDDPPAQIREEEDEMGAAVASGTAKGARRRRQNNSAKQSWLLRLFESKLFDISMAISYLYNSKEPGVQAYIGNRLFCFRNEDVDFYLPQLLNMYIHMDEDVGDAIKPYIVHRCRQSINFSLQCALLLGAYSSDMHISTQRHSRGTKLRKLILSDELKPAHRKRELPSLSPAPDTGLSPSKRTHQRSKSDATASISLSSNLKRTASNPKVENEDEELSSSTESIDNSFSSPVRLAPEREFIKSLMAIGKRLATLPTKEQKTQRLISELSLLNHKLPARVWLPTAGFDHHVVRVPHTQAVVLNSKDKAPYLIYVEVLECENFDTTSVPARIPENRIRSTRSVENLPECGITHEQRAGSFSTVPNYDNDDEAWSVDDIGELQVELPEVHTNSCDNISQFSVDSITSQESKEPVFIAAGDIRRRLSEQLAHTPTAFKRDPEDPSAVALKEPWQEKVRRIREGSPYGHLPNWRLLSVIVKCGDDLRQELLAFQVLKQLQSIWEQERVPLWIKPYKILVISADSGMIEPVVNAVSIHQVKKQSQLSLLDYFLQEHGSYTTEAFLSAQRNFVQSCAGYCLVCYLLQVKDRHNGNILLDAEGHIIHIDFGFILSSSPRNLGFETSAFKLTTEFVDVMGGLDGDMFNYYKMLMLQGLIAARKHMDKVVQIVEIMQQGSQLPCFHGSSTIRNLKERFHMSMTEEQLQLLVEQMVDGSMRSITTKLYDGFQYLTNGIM
Chain of Voltage-gated inwardly rectifying potassium channel KCNH2 (Q12809 whole entry): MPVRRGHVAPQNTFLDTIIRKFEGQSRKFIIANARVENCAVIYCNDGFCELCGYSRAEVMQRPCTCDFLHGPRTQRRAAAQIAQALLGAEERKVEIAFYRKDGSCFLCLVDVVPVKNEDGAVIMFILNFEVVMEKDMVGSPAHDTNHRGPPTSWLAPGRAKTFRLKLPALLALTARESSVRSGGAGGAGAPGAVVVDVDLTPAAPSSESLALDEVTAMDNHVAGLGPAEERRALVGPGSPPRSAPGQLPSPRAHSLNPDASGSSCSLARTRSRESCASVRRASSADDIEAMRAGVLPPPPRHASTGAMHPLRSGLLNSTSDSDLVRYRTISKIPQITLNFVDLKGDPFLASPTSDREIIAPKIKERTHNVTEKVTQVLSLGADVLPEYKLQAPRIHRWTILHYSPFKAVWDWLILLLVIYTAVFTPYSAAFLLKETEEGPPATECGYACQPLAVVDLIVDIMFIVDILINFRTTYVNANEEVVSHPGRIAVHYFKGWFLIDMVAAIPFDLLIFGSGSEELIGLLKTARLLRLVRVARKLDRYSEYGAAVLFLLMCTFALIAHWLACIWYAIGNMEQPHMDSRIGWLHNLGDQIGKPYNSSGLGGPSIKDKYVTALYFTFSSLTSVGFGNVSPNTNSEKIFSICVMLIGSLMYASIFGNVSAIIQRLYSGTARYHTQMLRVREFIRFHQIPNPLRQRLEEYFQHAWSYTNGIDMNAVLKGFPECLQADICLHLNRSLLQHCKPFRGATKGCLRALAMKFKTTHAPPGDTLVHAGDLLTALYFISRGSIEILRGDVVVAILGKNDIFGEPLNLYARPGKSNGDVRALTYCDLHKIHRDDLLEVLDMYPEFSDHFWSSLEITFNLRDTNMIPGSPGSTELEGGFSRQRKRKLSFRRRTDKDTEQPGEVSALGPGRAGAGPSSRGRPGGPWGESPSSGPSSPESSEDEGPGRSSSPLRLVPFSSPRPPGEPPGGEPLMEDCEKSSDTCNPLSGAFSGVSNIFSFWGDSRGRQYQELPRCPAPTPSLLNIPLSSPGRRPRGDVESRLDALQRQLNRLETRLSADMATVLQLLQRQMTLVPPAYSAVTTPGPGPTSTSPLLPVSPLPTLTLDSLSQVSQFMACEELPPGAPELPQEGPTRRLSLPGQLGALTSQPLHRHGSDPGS
Chain of Dual specificity mitogen-activated protein kinase kinase 1 (Homo sapiens) (Q02750 whole entry): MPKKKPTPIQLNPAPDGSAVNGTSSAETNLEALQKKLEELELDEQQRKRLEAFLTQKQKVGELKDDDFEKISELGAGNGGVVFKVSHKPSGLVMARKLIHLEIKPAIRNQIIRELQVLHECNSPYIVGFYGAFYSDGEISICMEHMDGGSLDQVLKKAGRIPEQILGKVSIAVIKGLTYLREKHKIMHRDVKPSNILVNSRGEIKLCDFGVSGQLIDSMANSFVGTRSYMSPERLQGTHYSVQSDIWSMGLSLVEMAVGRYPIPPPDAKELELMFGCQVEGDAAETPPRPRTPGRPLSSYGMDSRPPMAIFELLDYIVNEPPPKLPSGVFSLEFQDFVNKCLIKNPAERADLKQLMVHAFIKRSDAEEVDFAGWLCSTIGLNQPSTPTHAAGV

CN(C)C(=O)c1ccc(Oc2nc(-c3cnc(N)s3)nc(N3CCOCC3)n2)cc1
pIC50 [1]: 6.64
pIC50 [2]: 8.00
remaining at 2 h, 10 µM [3]: 105%
pIC50 [4]: < 5.00
inhibition [5]: 0%
inhibition [6]: -1%
inhibition [7]: 9%
inhibition [8]: 0%
inhibition [9]: -3%
inhibition [10]: -1%
inhibition [11]: 1%
inhibition [12]: 89%
Tmax [13]: 1.33 h
AUC [14]: 76.4 µM·h
Cmax [15]: 12.6 µM
Activity [16]: Non-Toxic
Activity [17]: Non-Toxic
Activity [18]: Non-Toxic
Activity [19]: Toxic
concentration at 120 h [20]: 10 ng/g
